ChEMBL document CHEMBL1121913, “Inactivation of liver alcohol dehydrogenases and inhibition of ethanol metabolism by ambivalent active-site-directed reagents” (J Med Chem, 1981)

Legend:
[1] = target: T1, Alcohol dehydrogenase (Equus caballus) (UniProt P00327+P00328); assay: The compound was tested for the ability to inactivate horse liver alcohol dehydrogenase in the presence of 1 mM NAD+k
[2] = target: T2, Alcohol dehydrogenase (Homo sapiens) (UniProt P07327+P08319+P00325+P00326+P40394+P11766+P28332); assay: The compound was tested for the ability to inactivate human liver alcohol dehydrogenase in the presence of 1 mM NAD+k
How it was run: (§1)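 Human liver ADH, purified on carboxymethyl- and DEAE-cellulose plus (NH₄)₂SO₄ (60%) with 5% ethanol throughout, ethanol dialysed out. Inactivation at 25 °C in 0.1 M Na₂P₂O₇, pH 8, enzyme about 0.2 mg/mL, 0.2 mM reagent; NAD⁺ added 1 min before reagent where used. Apparent second-order constant calculated assuming first order in reagent.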

[3] = (§2) Percent inhibition of Alcohol dehydrogenase activity in mice liver at dose 0.13 mmol/kg; type: tissue-based
How it was run: (§3)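 Fed male Swiss-Webster mice (20–25 g), four or five per group; compound suspended in sterile 0.9% saline, single i.p. dose 22–24 h before i.p. ethanol 3 g/kg (40% w/v in saline). Tail-vein blood ethanol by GC (1-propanol internal standard); elimination rate = β slope × dose/extrapolated zero-time level. Liver ADH afterwards: homogenate activity with ethanol/NAD⁺ minus 10 mM pyrazole control, per mg protein.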

[4] = The compound was tested for the ability to inactivate mouse liver alcohol dehydrogenase in the absence of NAD+K
How it was run: (§4)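 Mouse liver ADH, fourfold purified ((NH₄)₂SO₄ 45–65% cut, DEAE-cellulose), incubated at about 0.2 mg/mL with 0.2 mM reagent in 0.1 M Na₂P₂O₇ pH 8, 25 °C; coenzyme, when present, added 1 min before inactivator. Apparent second-order rate constant derived assuming reaction first order in reagent.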

[5] = The compound was tested for the ability to inactivate mouse liver alcohol dehydrogenase in the presence of 1 mM NAD+K; Slow inactivation
[6] = The compound was tested for the ability to inactivate rat liver alcohol dehydrogenase in the absence of NAD+K
How it was run: (§5)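 Rat liver enzyme purified 15-fold ((NH₄)₂SO₄ 35–75%, DEAE-cellulose). Inactivation with 0.2 mM reagent, 0.1 M pyrophosphate buffer pH 8, 25 °C, enzyme near 0.2 mg/mL; NAD⁺ preincubated 1 min with enzyme before reagent addition. Apparent second-order constants computed on assumption of first-order dependence on reagent.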

[7] = (§6) Percent inhibition of Alcohol dehydrogenase activity in rat liver at dose 0.13 mmol/kg; type: tissue-based
How it was run: as §3, with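 “Male Sprague-Dawley rats (160–200” for “Fed male Swiss-Webster mice (20–25”, “two” for “four or five”, “experiment;” for “group;”, “2” for “3”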

[8] = target: T1, Alcohol dehydrogenase (Equus caballus); assay: The compound was tested for the ability to inactivate horse liver alcohol dehydrogenase in the absence of NAD+k
Mus musculus [9] = assay: (§7) Percent inhibition of rate of ethanol metabolism in mice at dose 0.13 mmol/kg; type: functional; how it was run: as §3
Mus musculus [10] = assay: Percent inhibition of recovery of rotarod performance in mice at dose 0.13 mmol/kg; type: functional
How it was run: (§8)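 Mice trained to hang on a 2-cm rod rotating at 7 rpm, two 15-min periods. Reagent given ip 22 h before ethanol 3 g/kg; five mice per dose, five vehicle controls. Impairment = 100(15 − minutes on rod)/15, probit-transformed; t1/2 for regaining 50% performance by regression. Inhibition = [t1/2(treated) − t1/2(control)]/t1/2(treated).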

[11] = Toxic effect in mice; type: toxicity, organism-based; conditions: mouse, in vivo
How it was run: (§9)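 Male Swiss-Webster mice (20–25 g); single i.p. dose of compound suspended in sterile 0.9% saline. Acute lethality scored over 24 h; LD₅₀ with limits at p ≤ 0.05 from three doses on 15 mice.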

[12] = Toxic effect in rats; type: toxicity, organism-based; conditions: rat, in vivo
How it was run: (§10)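 Male Sprague-Dawley rats (160–200 g), two per dose; single i.p. dose of compound suspended in sterile 0.9% saline. Acute lethality scored over 24 h after dosing.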

Rattus norvegicus [13] = assay: (§11) Percent inhibition of rate of ethanol metabolism in rats at dose 0.13 mmol/kg; type: functional
How it was run: as §3, with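 “Male Sprague-Dawley rats (160–200” for “Fed male Swiss-Webster mice (20–25”, “two” for “four or five”, “experiment;” for “group;”, “2” for “3”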

[14] = target: T2, Alcohol dehydrogenase (Homo sapiens); assay: (§12) The compound was tested for the ability to inactivate human liver alcohol dehydrogenase in the absence of NAD+K
How it was run: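 Human liver ADH purified by CM- and DEAE-cellulose chromatography and (NH₄)₂SO₄ precipitation, with 5% ethanol removed by dialysis. Enzyme about 0.2 mg/mL with 0.2 mM reagent in 0.1 M Na₂P₂O₇, pH 8, 25 °C, no coenzyme. Apparent second-order rate constant assumes first order in reagent.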

[15] = target: T2, Alcohol dehydrogenase (Homo sapiens); assay: as §12; how it was run: as §1; remark: listed apart in the source
[16] = The compound was tested for the ability to inactivate mouse liver alcohol dehydrogenase in the presence of 1 mM NAD+K; how it was run: as §4
[17] = The compound was tested for the ability to inactivate rat liver alcohol dehydrogenase in the presence of 1 mM NAD+K; how it was run: as §5
[18] = target: T1, Alcohol dehydrogenase (Equus caballus); assay: The compound was tested for the ability to inactivate horse liver alcohol dehydrogenase in the presence of 1 mM NAD+; second order rate constant M-1 min-1
Mus musculus [19] = assay: In vivo inhibition of rate of ethanol metabolism in mice at dose 0.48 mmol/kg; type: functional
How it was run: (§13)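 Mice (male Swiss-Webster, fed) dosed ip with reagent in saline 22–24 h before ethanol 3 g/kg ip. Tail-vein blood (5 µL) deproteinized with Ba(OH)₂/ZnSO₄, 1-propanol internal standard, analyzed by GC with flame-ionization detection. Elimination slope fitted excluding absorption (1–2 h), multiplied by r (dose / theoretical zero-time blood level) to give metabolic rate. Four or five mice per group.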

[20] = Toxic effect in mice was determined in vivo; type: toxicity, organism-based; conditions: mouse; how it was run: as §9
Mus musculus [21] = assay: In vivo inhibition of ADH activity in mice liver at a dose of 0.48 mmol/kg; type: functional
How it was run: (§14)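 Male Swiss-Webster mice (20–25 g), fed, given one ip dose of reagent suspended in sterile 0.9% saline, then ethanol 3 g/kg ip (40% w/v in saline) 22–24 h later. Liver removed once blood ethanol approached zero, chilled, homogenized, clarified by centrifugation. ADH activity taken as initial-velocity difference, ethanol/NAD⁺ assay minus same assay with 10 mM pyrazole, per mg protein. Four or five mice per group.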

Mus musculus [22] = assay: In vivo inhibition of recovery of rotarod performance in mice at a dose of 0.48 mM/kg; type: functional; how it was run: as §8
[23] = Toxic effect in rats was determined in vivo; type: toxicity, organism-based; conditions: rat; how it was run: as §10
Rattus norvegicus [24] = assay: In vivo inhibition of rate of ethanol metabolism in rats at dose 0.48 mmol/kg; type: functional
How it was run: (§15)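 Rats (male Sprague-Dawley, fed) pretreated ip with reagent suspended in saline 22–24 h before ethanol 2 g/kg ip. Serial 5 µL tail-vein samples, Ba(OH)₂/ZnSO₄ deproteinization with 1-propanol internal standard, GC-FID. Metabolic rate = blood-ethanol decline slope × ratio of dose to extrapolated zero-time blood level. Two rats per experiment.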

Rattus norvegicus [25] = assay: In vivo inhibition of ADH activity in rat liver at a dose of 0.48 mM/kg; type: functional
How it was run: (§16)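 Fed male Sprague-Dawley rats (160–200 g) received a single ip saline-suspended reagent dose, then ethanol 2 g/kg ip (40% w/v in saline) 22–24 h afterwards. Liver excised when blood ethanol neared zero, homogenized on ice, centrifuged. Activity = initial rate with ethanol and NAD⁺ minus rate in control assay containing 10 mM pyrazole, expressed per mg protein. Two rats per experiment.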

[26] = target: T1, Alcohol dehydrogenase (Equus caballus); assay: The compound was tested for the ability to inactivate horse liver alcohol dehydrogenase in the presence of 0.2 mM NAD+K
[27] = target: T2, Alcohol dehydrogenase (Homo sapiens); assay: The compound was tested for the ability to inactivate human liver alcohol dehydrogenase in the absence of NAD+(K; how it was run: as §1
[28] = target: T2, Alcohol dehydrogenase (Homo sapiens); assay: The compound was tested for the ability to inactivate human liver alcohol dehydrogenase in the presence of 1 mM NAD+(K; how it was run: as §1
[29] = The compound was tested for the ability to inactivate rat liver alcohol dehydrogenase in the presence of NAD+K; how it was run: as §5
[30] = as §6; type: tissue-based; how it was run: as §16; remark: listed apart in the source
[31] = target: T1, Alcohol dehydrogenase (Equus caballus); assay: The compound was tested for the ability to inactivate horse liver alcohol dehydrogenase in the presence of 0.2 mM NAD+(K
Rattus norvegicus [32] = assay: as §11; type: functional; how it was run: as §15; remark: listed apart in the source
[33] = test system: Alcohol dehydrogenase (Equus caballus); assay: The compound was tested for the ability to inactivate horse liver alcohol dehydrogenase in the presence of 0.2 mM NAD+K
[34] = test system: Alcohol dehydrogenase (Homo sapiens); assay: The compound was tested for the ability to inactivate human liver alcohol dehydrogenase in the presence of 0.2 mM NADH(K
[35] = target: T1, Alcohol dehydrogenase (Equus caballus); assay: The compound was tested for the ability to inactivate horse liver alcohol dehydrogenase in the presence of 1 mM NAD+K
[36] = as §2; type: tissue-based; how it was run: as §14; remark: listed apart in the source
[37] = as §7; conditions: in the assay text read “0.48 mmol/kg” for “0.13 mmol/kg”; how it was run: as §13

NC(=O)CBr
Rate constant [1]: 0.000167 M⁻¹ s⁻¹ | Rate constant [2]: 0.0483 M⁻¹ s⁻¹ | inhibition [3]: 27% | Rate constant [4]: 0.147 M⁻¹ s⁻¹ | Rate constant [5]: Slow inactivation | Rate constant [6]: 0.0883 M⁻¹ s⁻¹ | inhibition [7]: 0% | Rate constant [8]: 0.0267 M⁻¹ s⁻¹ | inhibition in vivo at 130 µmol/kg (Mus musculus [9]): 18% | inhibition in vivo at 130 µmol/kg (Mus musculus [10]): 28% | LD50 [11]: 270 µmol/kg | LD50 [12]: 270 µmol/kg | inhibition in vivo at 130 µmol/kg (Rattus norvegicus [13]): 11% | Rate constant [14]: 0.0483 M⁻¹ s⁻¹

O=C(CBr)Nc1ccc(-c2ccc(C(=O)O)cc2)cc1
Rate constant [1]: 0.4 M⁻¹ s⁻¹ | Rate constant [15]: 0.833 M⁻¹ s⁻¹ | Rate constant [2]: 58.3 M⁻¹ s⁻¹ | Rate constant [4]: 0.717 M⁻¹ s⁻¹ | Rate constant [16]: 0.105 M⁻¹ s⁻¹ | Rate constant [6]: 0.483 M⁻¹ s⁻¹ | Rate constant [17]: 0.417 M⁻¹ s⁻¹ | Rate constant [8]: 2.33 M⁻¹ s⁻¹

CC(=O)Nc1ccc(CCCC(N)=O)cc1
Activity [18]: 1500 | inhibition in vivo at 480 µmol/kg (Mus musculus [19]): 60% | LD50 [20]: > 480 µmol/kg | inhibition in vivo at 480 µmol/kg (Mus musculus [21]): 43% | Inhibition (Mus musculus [22]): 60% | LD50 [23]: > 480 µmol/kg | inhibition in vivo at 480 µmol/kg (Rattus norvegicus [24]): 0% | Inhibition (Rattus norvegicus [25]): 8%

O=C(O)CCCc1ccc(NC(=O)CBr)cc1
Rate constant [1]: 2 M⁻¹ s⁻¹ | Rate constant [26]: 0.25 M⁻¹ s⁻¹ | Rate constant [27]: 0.183 M⁻¹ s⁻¹ | Rate constant [28]: 2.33 M⁻¹ s⁻¹ | Rate constant [4]: 0.633 M⁻¹ s⁻¹ | Rate constant [16]: 0.233 M⁻¹ s⁻¹ | Rate constant [17]: 0.533 M⁻¹ s⁻¹ | Rate constant [29]: 0.533 M⁻¹ s⁻¹ | inhibition [30]: 27% | Rate constant [8]: 1.67 M⁻¹ s⁻¹ | Rate constant [31]: 0.25 M⁻¹ s⁻¹ | inhibition in vivo at 130 µmol/kg (Rattus norvegicus [32]): 24% | Rate constant [33]: 0.25 M⁻¹ s⁻¹ | Rate constant [34]: 0.085 M⁻¹ s⁻¹

O=C(O)CBr
Rate constant [1]: 0.0015 M⁻¹ s⁻¹ | Rate constant [15]: 0.0133 M⁻¹ s⁻¹ | Rate constant [4]: 0.163 M⁻¹ s⁻¹ | Rate constant [6]: 0.217 M⁻¹ s⁻¹ | Rate constant [17]: 0.0133 M⁻¹ s⁻¹ | Rate constant [8]: 0.138 M⁻¹ s⁻¹

CS(=O)(=O)OCC(=O)Nc1ccc(CCCC(N)=O)cc1
Rate constant [35]: 0.4 M⁻¹ s⁻¹ | Rate constant [26]: 0.217 M⁻¹ s⁻¹ | inhibition [36]: 38% | inhibition [37]: 43% | inhibition [30]: 35% | inhibition in vivo at 130 µmol/kg (Mus musculus [10]): 70% | LD50 [11]: > 480 µmol/kg | LD50 [12]: > 480 µmol/kg | inhibition in vivo at 130 µmol/kg (Rattus norvegicus [32]): 15%

O=C(O)CCCCCCCCCCNC(=O)CBr
Rate constant [1]: 0.05 M⁻¹ s⁻¹ | Rate constant [15]: 3.83 M⁻¹ s⁻¹ | Rate constant [2]: 23.3 M⁻¹ s⁻¹ | Rate constant [4]: 0.147 M⁻¹ s⁻¹ | Rate constant [6]: 0.152 M⁻¹ s⁻¹ | Rate constant [17]: 0.0667 M⁻¹ s⁻¹ | Rate constant [8]: 0.717 M⁻¹ s⁻¹
